Measurements taken from ChEMBL document CHEMBL2169822, “Discovery and optimization of 1,3,4-trisubstituted-pyrazolone derivatives as novel, potent, and nonsteroidal farnesoid X receptor (FXR) selective antagonists” (J Med Chem, 2012).
Active and inactive are the calls of the source. The rule behind the calls is not given here.

Key:
[1] = target: T1, Peroxisome proliferator-activated receptor gamma (Homo sapiens) (UniProt P37231); assay: Antagonist activity at recombinant PPARgamma LBD expressed in HEK293T cells co-expressing GAL4 DBD assessed as inhibition of rosiglitazone-induced transactivation at 20 uM by luciferase reporter gene assay; format: functional, cell-based; conditions: HEK-293T
T1 sequence (whole entry): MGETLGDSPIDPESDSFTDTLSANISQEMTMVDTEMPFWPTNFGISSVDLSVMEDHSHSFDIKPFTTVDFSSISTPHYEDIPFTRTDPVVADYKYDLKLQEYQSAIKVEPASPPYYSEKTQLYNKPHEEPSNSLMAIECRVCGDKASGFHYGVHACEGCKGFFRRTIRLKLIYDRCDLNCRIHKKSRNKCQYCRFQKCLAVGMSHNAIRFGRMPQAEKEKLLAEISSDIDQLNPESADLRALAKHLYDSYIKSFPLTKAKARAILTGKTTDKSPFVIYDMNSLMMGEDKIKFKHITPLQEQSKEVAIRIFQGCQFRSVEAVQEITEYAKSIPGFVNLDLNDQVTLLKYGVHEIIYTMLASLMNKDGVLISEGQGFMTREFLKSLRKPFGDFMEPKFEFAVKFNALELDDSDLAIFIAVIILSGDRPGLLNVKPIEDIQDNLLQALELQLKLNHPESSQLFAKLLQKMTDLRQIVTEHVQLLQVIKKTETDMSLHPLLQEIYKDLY
Method in brief: (§1)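 One-hybrid assay in HEK293T cells cotransfected with a Gal4 DBD–NR-LBD fusion (RXRα, LXRα, GR, PR, PPARδ or PPARγ) plus UAS-TK-Luc reporter. Compound was 20 μM, given alone or with agonist: 9cRA 0.1 μM (RXRα), TO901317 0.5 μM (LXRα), dexamethasone 50 nM (GR), progesterone 100 nM (PR), GW1516 10 μM (PPARδ), rosiglitazone 10 μM (PPARγ). Luciferase read-out; three independent experiments.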

[2] = target: T2, Bile acid receptor (Homo sapiens) (UniProt Q96RI1); assay: Antagonist activity at human FXR in human HepG2 cells assessed as inhibition of CDCA induced SREBP1c gene expression at 5 to 40 uM after 24 hrs by RT-PCR analysis; format: functional, cell-based
T2 sequence (whole entry): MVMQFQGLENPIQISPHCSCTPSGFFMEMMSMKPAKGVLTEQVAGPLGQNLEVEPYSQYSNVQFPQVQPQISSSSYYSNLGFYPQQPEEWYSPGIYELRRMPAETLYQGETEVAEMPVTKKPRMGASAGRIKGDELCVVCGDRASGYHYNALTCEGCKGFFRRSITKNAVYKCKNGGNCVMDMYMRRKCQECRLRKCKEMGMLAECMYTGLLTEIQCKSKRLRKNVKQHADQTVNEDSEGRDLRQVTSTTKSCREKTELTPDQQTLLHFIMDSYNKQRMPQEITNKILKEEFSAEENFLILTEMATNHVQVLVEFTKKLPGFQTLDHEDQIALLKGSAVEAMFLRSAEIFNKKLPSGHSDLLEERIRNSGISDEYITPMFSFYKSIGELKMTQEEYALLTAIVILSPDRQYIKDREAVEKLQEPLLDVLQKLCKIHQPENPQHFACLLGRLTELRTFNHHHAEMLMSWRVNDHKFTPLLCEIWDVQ
Method in brief: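 HepG2 cells in 6-well plates were treated with varied concentrations of compound, with or without 100 μM CDCA, for 24 h. Total RNA was taken with TRIzol and cDNA made by reverse transcription. Cyp7A1, SHP, BSEP and SREBP1c mRNA were measured by quantitative RT-PCR and normalized to β-actin. Three independent experiments.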

[3] = target: T3, Peroxisome proliferator-activated receptor delta (Homo sapiens) (UniProt Q03181); assay: Antagonist activity at recombinant PPARdelta LBD expressed in HEK293T cells co-expressing GAL4 DBD assessed as inhibition of GW1516-induced transactivation at 20 uM by luciferase reporter gene assay; format: functional, cell-based; conditions: HEK-293T; method in brief: as §1
T3 sequence (whole entry): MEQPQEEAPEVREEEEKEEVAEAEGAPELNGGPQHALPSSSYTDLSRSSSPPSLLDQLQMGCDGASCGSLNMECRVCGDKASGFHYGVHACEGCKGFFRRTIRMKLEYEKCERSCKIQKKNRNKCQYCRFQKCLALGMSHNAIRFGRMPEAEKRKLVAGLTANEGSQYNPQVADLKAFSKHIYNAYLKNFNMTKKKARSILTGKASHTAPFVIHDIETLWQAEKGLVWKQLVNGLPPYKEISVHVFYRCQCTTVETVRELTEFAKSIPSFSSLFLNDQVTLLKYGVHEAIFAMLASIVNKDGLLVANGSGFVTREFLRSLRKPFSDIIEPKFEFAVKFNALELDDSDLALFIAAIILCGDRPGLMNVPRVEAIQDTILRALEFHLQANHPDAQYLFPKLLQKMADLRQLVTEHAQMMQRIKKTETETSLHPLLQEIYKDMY

HEK-293T = assay: (§2) Antagonist activity at FXRalpha/RXRalpha expressed in HEK293T cells co-expressing GAL4 DBD assessed as inhibition of CDCA-induced transactivation after 18 hrs by luciferase reporter gene assay; format: functional, cell-based; conditions: Homo sapiens
Method in brief: (§3)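 FXR transactivation in HEK293T cells transiently transfected with pcDNA3.1-FXRα, pcDNA3.1-RXRα, pGL3-FXRE-Luc and pRL-SV40 Renilla vector. Medium was replaced 6 h after transfection with medium holding compound at varied concentrations, with or without 20 μM CDCA, for 18 h. Read-out was dual-luciferase. Three independent experiments.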

[4] = as §2; format: functional, cell-based; conditions: Homo sapiens, HEK-293T; method in brief: as §3
BL21 = assay: (§4) Antagonist activity at GST-tagged human recombinant FXRalphaLBD expressed in Escherichia coli BL21 cells assessed as inhibition of CDCA-induced SRC-1 co-activator association by HTRF assay; format: functional
Method in brief: (§5)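 HTRF coactivator recruitment: 10 nM GST-human FXRαLBD (residues 238–473, E. coli BL21(DE3)), 0.83 nM anti-GST-Eu cryptate, 100 nM biotin-SRC1 peptide, 41.75 nM SA/XL665. Buffer was 50 mM Hepes pH 7.0, 125 mM KF, 0.125% CHAPS, 0.05% dry milk. Compound alone or with CDCA, 30 min at room temperature. Signal was 1000×(668/620 nm). Primary screen at 40 μM; IC50 as mean ± SE, three experiments.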

[5] = as §4; format: functional; method in brief: as §5
[6] = Agonist activity at GST tagged human recombinant FXRalphaLBD expressed in Escherichia coli BL21 cells assessed as SRC-1 co-activator association at 40 uM after 30 mins by HTRF assay; format: functional; method in brief: as §5

inhibition [1]: inactive
inhibition [2]: Active
inhibition [3]: inactive
IC50 [4]: 25.6 µM
IC50 [5]: 8.96 µM
SMILES: COc1cc(/C=C2\C(=O)N(c3cccc([N+](=O)[O-])c3)N=C2c2ccccc2)ccc1O
inhibition (HEK-293T): Dose-dependent effect
inhibition (BL21): Dose-dependent effect
Activity [6]: <5%
